Experiments:
Mus musculus [1] = experiment: Toxicity in C57BL/6 mouse assessed as histological abnormalities of brain at 2000 mg/kg, ig after 14 consecutive days by hematoxylin/eosin dye-based microscopic analysis; format: organism-based; settings: in vivo, po, 336 h
Method in brief: (§1)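 Adult C57BL/6 mice, 12 weeks old, single intragastric doses of 0, 677, 1333 or 2000 mg/kg (n = 6 per dose, 3 male/3 female); behaviour and mortality observed over 14 days; liver, heart, lung and brain examined by HE staining at 2000 mg/kg.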

Mus musculus [2] = experiment: Cognition enhancement activity in double APP/PS1 transgenic Alzheimer's disease mouse model assessed as time spent in effective region at 30 mg/kg/day, po for 80 days by Morris water maze test (reference value: 9.0 +/- 3.8 sec); format: functional
Method in brief: (§2)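 APP/PS1 mice, six months old, gavaged 30 mg/kg/day in 0.5% CMC-Na for 80 days. Probe trial was a single 90 s free swim with the platform absent; effective region is twice the platform diameter. n = 10, mean ± SD, two-way ANOVA.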

Mus musculus [3] = experiment: Induction of cell proliferation in C57BL/6 mouse hippocampal neurons in CA1 region assessed as BrdU-incorporation at 0.5 uL/hr, icv for 7 days by immunohistochemical analysis (reference value: 3.2%); format: functional
Mus musculus [4] = experiment: Toxicity in C57BL/6 mouse assessed as effect on body weight at 677 to 2000 mg/kg, ig measured continuously during first 4 hrs, intermittently for following 24 hrs and occasionally thereafter for 14 consecutive days; format: organism-based; settings: in vivo, po
Mus musculus [5] = experiment: Cognition enhancement activity in double APP/PS1 transgenic Alzheimer's disease mouse model assessed as time spent in correct quadrant at 30 mg/kg/day, po for 80 days by Morris water maze test (reference value: 20.6 +/- 4.4 sec); format: functional; method in brief: as §2
Mus musculus [6] = experiment: Cognition enhancement activity in double APP/PS1 transgenic Alzheimer's disease mouse model assessed as time spent in virtual platform at 30 mg/kg/day, po for 80 days by Morris water maze test (reference value: 1.9 +/- 0.2 sec); format: functional; method in brief: as §2
Mus musculus [7] = experiment: Toxicity in C57BL/6 mouse assessed as histological abnormalities of lung at 2000 mg/kg, ig after 14 consecutive days by hematoxylin/eosin dye-based microscopic analysis; format: organism-based; settings: in vivo, po, 336 h; method in brief: as §1
Mus musculus [8] = experiment: Toxicity in C57BL/6 mouse assessed as effect on food intake at 677 to 2000 mg/kg, ig measured continuously during first 4 hrs, intermittently for following 24 hrs and occasionally thereafter for 14 consecutive days; format: organism-based; settings: in vivo, po
Mus musculus [9] = experiment: Toxicity in double APP/PS1 transgenic Alzheimer's disease mouse model assessed as emesis-like behavior at 30 mg/kg/day, po for 80 days; format: organism-based; settings: in vivo, 1920 h
Method in brief: (§3)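 APP/PS1 double-transgenic mice, six months old, dosed by intragastric infusion at 30 mg/kg/day in 0.5% CMC-Na for 80 consecutive days (n = 10). Vehicle mice and wild-type C57BL/6 mice received blank 0.5% CMC-Na. Body weight tracked daily; diarrhoea, emesis-like behaviour and mortality monitored. At sacrifice, brain, subcutaneous layer, stomach, intestines, heart, lung, liver, spleen, kidneys and other organs examined for expansion or carcinogenicity.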

Mus musculus [10] = experiment: Toxicity in double APP/PS1 transgenic Alzheimer's disease mouse model assessed as carcinogenicity in heart at 30 mg/kg/day, po for 80 days; format: organism-based; settings: in vivo, 1920 h; method in brief: as §3
Mus musculus [11] = experiment: Toxicity in C57BL/6 mouse assessed as macroscopic abnormalities of stomach at 677 to 2000 mg/kg, ig after 14 consecutive days; format: organism-based; settings: in vivo, po
Mus musculus [12] = experiment: Antialzheimer activity in double APP/PS1 transgenic Alzheimer's disease mouse model assessed as reduction in amyloid beta burden at 30 mg/kg/day, po for 80 days by immunochemical staining-based analysis relative to control; format: functional; design: scale not given: the % may be the effect or the level left
Method in brief: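 APP/PS1 mice gavaged 30 mg/kg/day for 80 days (n = 10). Coronal sections immunostained with mOC64 anti-Aβ antibody; plaque burden is the percent area of a half coronal hemisphere.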

Mus musculus [13] = experiment: Induction of cell proliferation in C57BL/6 mouse hippocampal neurons in CA1 region assessed as BrdU-incorporation at 30 mg/kg, po administered via gavage for 7 days by immunohistochemical analysis (reference value: 2.3%); format: functional
Method in brief: (§4)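 C57BL/6 mice, 12 weeks old, n = 6, individually housed beforehand without wheels. Compound gavaged 30 mg/kg/day for 7 days with daily IP BrdU 50 mg/kg; BrdU+ cells counted by immunohistochemistry per hippocampal volume; two-way ANOVA.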

[14] = Half life in Sprague-Dawley rat liver microsomes at 100 uM up to 180 mins by HPLC-UV analysis; settings: liver microsomes
[15] = Metabolic stability in Sprague-Dawley rat liver microsomes assessed as metabolic rate constant at 100 uM up to 180 mins by HPLC-UV analysis; settings: 3 h
Mus musculus [16] = experiment: Toxicity in C57BL/6 mouse assessed as effect on water intake at 677 to 2000 mg/kg, ig measured continuously during first 4 hrs, intermittently for following 24 hrs and occasionally thereafter for 14 consecutive days; format: organism-based; settings: in vivo, po
Mus musculus [17] = experiment: Toxicity in C57BL/6 mouse assessed as macroscopic abnormalities of spleen at 677 to 2000 mg/kg, ig after 14 consecutive days; format: organism-based; settings: in vivo, po
Mus musculus [18] = experiment: Induction of cell proliferation in C57BL/6 mouse hippocampal neurons in DG region assessed as BrdU-incorporation at 0.5 uL/hr, icv for 7 days by immunohistochemical analysis (reference value: 7.8%); format: functional
Mus musculus [19] = experiment: Toxicity in C57BL/6 mouse assessed as mortality at 677 to 2000 mg/kg, ig measured continuously during first 4 hrs, intermittently for following 24 hrs and occasionally thereafter for 14 consecutive days; format: organism-based; settings: in vivo, po
Method in brief: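 Adult C57BL/6 mice, 12 weeks old, given single intragastric doses of 0, 677, 1333 or 2000 mg/kg (n = 6 per dose, 3 male and 3 female). Abnormal behaviour and deaths observed continuously for the first 4 h, intermittently over the next 24 h, then occasionally for 14 days to catch delayed effects.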

Mus musculus [20] = experiment: Induction of cell proliferation in C57BL/6 mouse hippocampal neurons in CA3 region assessed as BrdU-incorporation at 30 mg/kg, po administered via gavage for 7 days by immunohistochemical analysis (reference value: 1.5%); format: functional; method in brief: as §4
Mus musculus [21] = experiment: Toxicity in double APP/PS1 transgenic Alzheimer's disease mouse model assessed as effect on body weight at 30 mg/kg/day, po for 80 days; format: organism-based; settings: in vivo, 1920 h; method in brief: as §3
Mus musculus [22] = experiment: Toxicity in C57BL/6 mouse assessed as macroscopic abnormalities of heart at 677 to 2000 mg/kg, ig after 14 consecutive days; format: organism-based; settings: in vivo, po
Mus musculus [23] = experiment: Toxicity in C57BL/6 mouse assessed as macroscopic abnormalities of intestine at 677 to 2000 mg/kg, ig after 14 consecutive days; format: organism-based; settings: in vivo, po
Mus musculus [24] = experiment: Toxicity in double APP/PS1 transgenic Alzheimer's disease mouse model assessed as carcinogenicity in stomach at 30 mg/kg/day, po for 80 days; format: organism-based; settings: in vivo, 1920 h; method in brief: as §3
Mus musculus [25] = experiment: Toxicity in double APP/PS1 transgenic Alzheimer's disease mouse model assessed as swimming speed at 30 mg/kg/day, po for 80 days by Morris water maze test (reference value: 17.8 +/- 2.5 cm/sec); format: organism-based; settings: in vivo, 1920 h
Mus musculus [26] = experiment: Toxicity in double APP/PS1 transgenic Alzheimer's disease mouse model assessed as increase in mortality at 30 mg/kg/day, po for 80 days; format: organism-based; settings: in vivo, 1920 h; method in brief: as §3

SMILES: Cl.Oc1c(Cl)cc(Cl)c2ccc(-c3cc4cc5c(cc4[nH]3)OCO5)nc12
- Activity (Mus musculus [1]): Non-Toxic
- Time (Mus musculus [2]): 16.7 s
- Activity (Mus musculus [3]): 49.8%
- Activity (Mus musculus [4]): Non-Toxic
- Time (Mus musculus [5]): 24 s
- Time (Mus musculus [6]): 2.6 s
- Activity (Mus musculus [7]): Non-Toxic
- Activity (Mus musculus [8]): Non-Toxic
- Activity (Mus musculus [9]): Non-Toxic
- Activity (Mus musculus [10]): Non-Toxic
- Activity (Mus musculus [11]): Non-Toxic
- Activity (Mus musculus [12]): 26%
- Activity (Mus musculus [13]): 14.6%
- half-life at 3 h, 100 µM [14]: 6.49 h
- K [15]: 0.00178 min⁻¹
- Activity (Mus musculus [16]): Non-Toxic
- Activity (Mus musculus [17]): Non-Toxic
- Activity (Mus musculus [18]): 31.2%
- Activity (Mus musculus [19]): Non-Toxic
- Activity (Mus musculus [20]): 17.1%
- Activity (Mus musculus [21]): Non-Toxic
- Activity (Mus musculus [22]): Non-Toxic
- Activity (Mus musculus [23]): Non-Toxic
- Activity (Mus musculus [24]): Non-Toxic
- Activity (Mus musculus [25]): 19 cm/s
- Activity (Mus musculus [26]): Non-Toxic

SMILES: Cl.Oc1ccc2[nH]c(-c3ccc4c(Cl)cc(Cl)c(O)c4n3)cc2c1
- Activity (Mus musculus [1]): Non-Toxic
- Time (Mus musculus [2]): 18 s
- Activity (Mus musculus [3]): 50.1%
- Activity (Mus musculus [4]): Non-Toxic
- Time (Mus musculus [5]): 27.4 s
- Time (Mus musculus [6]): 3.2 s
- Activity (Mus musculus [7]): Non-Toxic
- Activity (Mus musculus [8]): Non-Toxic
- Activity (Mus musculus [9]): Non-Toxic
- Activity (Mus musculus [10]): Non-Toxic
- Activity (Mus musculus [11]): Non-Toxic
- Activity (Mus musculus [12]): <=54%
- Activity (Mus musculus [13]): 21.1%
- half-life at 3 h, 100 µM [14]: 1.95 h
- K [15]: 0.00593 min⁻¹
- Activity (Mus musculus [16]): Non-Toxic
- Activity (Mus musculus [17]): Non-Toxic
- Activity (Mus musculus [18]): 41.3%
- Activity (Mus musculus [19]): Non-Toxic
- Activity (Mus musculus [20]): 23.9%
- Activity (Mus musculus [21]): Non-Toxic
- Activity (Mus musculus [22]): Non-Toxic
- Activity (Mus musculus [23]): Non-Toxic
- Activity (Mus musculus [24]): Non-Toxic
- Activity (Mus musculus [25]): 18.9 cm/s
- Activity (Mus musculus [26]): Non-Toxic
